The record followed here is paper PMC3773863 (Bioorganic & medicinal chemistry letters, 2013).

Assay [1] concerns the target pure porcine brain tubulin proteins (Sus scrofa, UniProt P02550+P02554). Description: In vitro tubulin polymerization assay. The assay is classed as biochemical. The settings on record: GPEM buffer, 37 °C, absorbance 340 nm.
The next assay relates to SR leukemia cells. Description: NCI in vitro human tumor cell screen, SR. The assay is classed as cell-based.
Assay [2] concerns NCI/ADR-RES ovarian cancer cells. Put plainly: NCI in vitro human tumor cell screen, NCI/ADR-RES. The format is cell-based. The essentials:
(§1)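 NCI-60 panel screen. GI50 is the log concentration that […]. TGI is the log concentration giving total growth inhibition. LC50 is the log concentration needed to kill 50% of the test population.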

The test system of assay [3] is NCI-H522 non-small cell lung cancer cells. Put plainly: NCI in vitro human tumor cell screen, NCI-H522. The assay is classed as cell-based.
Assay [4] relates to DU-145 prostate cancer cells. Description: NCI in vitro human tumor cell screen, DU-145. The assay is classed as cell-based. The essentials:
as §1

The next assay has as its system SK-MEL-5 melanoma cells. Put plainly: NCI in vitro human tumor cell screen, SK-MEL-5. The assay is classed as cell-based. The essentials: as §1
The test system of assay [5] is RXF 393 renal cancer cells. Description: NCI in vitro human tumor cell screen, RXF 393. The format is cell-based. The essentials: as §1
The next assay concerns SF-295 CNS cancer cells. Put plainly: NCI in vitro human tumor cell screen, SF-295. The format is cell-based. The essentials: as §1
Another assay concerns M14 melanoma cells. Description: NCI in vitro human tumor cell screen, M14. The format is cell-based. The essentials: as §1
In a further assay the test system is NCI-H522 cells. Put plainly: MTT anti-proliferation assay, NCI-H522. The format is cell-based, human. As to conditions: read-out: IC50 proliferation of NCI-H522 cells, 48 h incubation. A digest of the protocol:
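NCI-H522 cells in log-phase growth were exposed at 37 °C to test compound or DMSO vehicle in complete medium for 48 h. They were then given MTT (1 mg/mL in 1X PBS) for 2 h at 37 °C. Absorbance was read at 570 nm and corrected at 630 nm.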
(In general: Formazan colour is commonly taken as a measure of viable cells.)

The subject of assay [6] is MDA-MB-468 breast cancer cells. Put plainly: NCI in vitro human tumor cell screen, MDA-MB-468. The format is cell-based. The essentials: as §1
The subject of assay [7] is Colo205 colon cancer cells. Description: NCI in vitro human tumor cell screen, Colo205. The assay is classed as cell-based. A digest of the protocol: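 NCI-60 panel screen. GI50 is the log concentration that […]. TGI is the log concentration giving total growth inhibition.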
In assay [8] the test system is OVCAR-3 ovarian cancer cells. Description: NCI in vitro human tumor cell screen, OVCAR-3. The format is cell-based. A digest of the protocol:
as §1

The test system of assay [9] is MDA-MB-435 melanoma cells. Put plainly: NCI in vitro human tumor cell screen, MDA-MB-435. The assay is classed as cell-based.
For assay [10], the system named is SK-OV-3 ovarian cancer cells. Description: NCI in vitro human tumor cell screen, SK-OV-3. The format is cell-based. The essentials:
as §1

The subject of assay [11] is α-tubulin and β-tubulin in NCI-H522 cells. Put plainly: In vivo tubulin assembly assay. The assay is classed as cell-based, human. The settings on record: 24 h, 6h 10, 30, 100 nM, vincristine and paclitaxel 100 nM.

Chain of pure porcine brain tubulin proteins (P02550 whole entry): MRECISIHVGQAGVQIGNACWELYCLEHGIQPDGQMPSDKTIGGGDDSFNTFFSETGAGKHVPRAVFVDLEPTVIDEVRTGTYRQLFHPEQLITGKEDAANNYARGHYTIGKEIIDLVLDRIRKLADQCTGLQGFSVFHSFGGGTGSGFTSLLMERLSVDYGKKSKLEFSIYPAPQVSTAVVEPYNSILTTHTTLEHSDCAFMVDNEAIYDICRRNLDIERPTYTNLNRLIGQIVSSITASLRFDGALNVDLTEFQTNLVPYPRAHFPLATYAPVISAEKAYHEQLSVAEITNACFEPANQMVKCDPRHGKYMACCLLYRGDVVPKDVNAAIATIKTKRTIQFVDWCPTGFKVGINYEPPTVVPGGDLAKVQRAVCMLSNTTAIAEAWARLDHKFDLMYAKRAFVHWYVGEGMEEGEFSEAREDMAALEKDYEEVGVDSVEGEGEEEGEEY
Chain of pure porcine brain tubulin proteins (P02554 whole entry): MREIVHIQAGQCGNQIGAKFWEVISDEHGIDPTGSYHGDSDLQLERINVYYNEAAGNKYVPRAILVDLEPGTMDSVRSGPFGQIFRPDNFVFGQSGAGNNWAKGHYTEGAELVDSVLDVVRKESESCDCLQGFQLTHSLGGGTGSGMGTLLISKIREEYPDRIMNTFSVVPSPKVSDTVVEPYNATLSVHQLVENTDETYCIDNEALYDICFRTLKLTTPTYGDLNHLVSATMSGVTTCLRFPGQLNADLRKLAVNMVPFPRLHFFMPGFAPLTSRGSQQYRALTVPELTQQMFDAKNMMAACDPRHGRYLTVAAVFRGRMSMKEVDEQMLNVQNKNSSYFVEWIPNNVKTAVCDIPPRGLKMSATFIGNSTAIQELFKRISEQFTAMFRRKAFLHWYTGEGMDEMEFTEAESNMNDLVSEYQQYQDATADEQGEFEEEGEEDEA

With `CC[C@]1(O)C[C@@H]2CN(CCc3c([nH]c4ccccc34)[C@@](C(=O)OC)(c3cc4c(cc3OC)N(C)[C@H]3[C@@](O)(C(=O)OC)[C@H](OC(C)=O)[C@]5(CC)C=CCN6CC[C@]43[C@@H]65)C2)C1` [vinblastine], the “effect on tubulin polymerization” value in [1] is recorded as “inhibited tubulin polymerization”.

As to “2-(3-hydroxy-5-methoxyphenyl)-6-pyrrolidin-1-ylquinolin-4-one [Compound 6h]”, the logGI50 in the assay on SR leukemia cells is listed as less than −8.00; in assay [2], −7.21; in [3], less than −8.00; in assay [4], −7.51; with SK-MEL-5 melanoma cells, −7.61; in [5] it was −7.39. Besides, the logGI50 is listed as −6.96 in the assay on SF-295 CNS cancer cells; −7.52 in the assay with M14 melanoma cells; −6.58 in assay [6]; −7.27 in assay [7]; −7.63 in assay [8]; less than −8.00 in [9]. In assay [10], this molecule registered a logGI50 of −7.63. The logLC50 in the assay with SR leukemia cells was greater than −4.00; in assay [2], greater than −4.00; in [3], −5.41; in assay [4] it was greater than −4.00; with SK-MEL-5 melanoma cells, −6.31; in [5], greater than −4.00. Besides, the logLC50 with SF-295 CNS cancer cells is greater than −4.00; in the assay with M14 melanoma cells, greater than −4.00; in [6], greater than −4.00; in assay [8], −5.19; in assay [10], greater than −4.00. In addition, the logTGI in the assay on SR leukemia cells is recorded as greater than −4.00; in [2], −6.29; in [3] it was less than −8.00; in assay [4], −6.59; in the assay with SK-MEL-5 melanoma cells, −7.18; in assay [5], −4.62. Also, the logTGI in the assay on SF-295 CNS cancer cells is −4.95; in the assay with M14 melanoma cells, −4.80; in [6], −5.70; in assay [7], −6.66; in assay [8], −7.05; in assay [9], −7.53. This molecule showed a logTGI in [10] of −4.60. In the assay on NCI-H522 cells, the IC50 was found to be 42.3 ± 1.2 nM. Also, the “effect on tubulin polymerization” value in [1] is on record as “inhibited tubulin polymerization in a concentration-dependent manner”.

For the molecule `CC(=O)O[C@H]1C(=O)[C@@]2(C)[C@H]([C@H](OC(=O)c3ccccc3)[C@]3(O)C[C@H](OC(=O)[C@H](O)[C@@H](NC(=O)c4ccccc4)c4ccccc4)C(C)=C1C3(C)C)[C@]1(OC(C)=O)CO[C@@H]1C[C@@H]2O` [paclitaxel], the “effect on α-tubulin and β-tubulin in the cytoskeletal fraction” value in assay [11] is reported as “caused tubulin polymerization”.

With `CC[C@]1(O)C[C@H]2CN(CCc3c([nH]c4ccccc34)[C@@](C(=O)OC)(c3cc4c(cc3OC)N(C=O)[C@H]3[C@@](O)(C(=O)OC)[C@H](OC(C)=O)[C@]5(CC)C=CCN6CC[C@]43[C@@H]65)C2)C1` [vincristine], the “effect on tubulin polymerization” value in [1] is reported as “inhibited tubulin polymerization”.
